Data on 4 compounds can be found in ChEMBL document CHEMBL4190286, “Modulating the Serotonin Receptor Spectrum of Pulicatin Natural Products” (J Nat Prod, 2017).

The source made the active and inactive calls. No cut-off for these calls is given here.

Experiment [1] addresses T1, 5-hydroxytryptamine receptor 2B (Homo sapiens, UniProt P41595). The experiment is described as follows: Displacement of [3H]-LSD from human 5-HT2B receptor expressed in HEK cells after 90 mins by microbeta scintillation counting analysis. It counts as cell-based.
Experiment [2] addresses T2, 5-hydroxytryptamine receptor 1B (Homo sapiens, UniProt P28222). The experiment is described as follows: Displacement of [3H]5-CT from human 5-HT1B receptor expressed in HEK cells after 90 mins by microbeta scintillation counting analysis. It counts as cell-based. (In a radioligand displacement assay an active substance lowers the binding of a labelled ligand.)
Experiment [3] addresses T3, 5-hydroxytryptamine receptor 1D (Homo sapiens, UniProt P28221). Nature of the experiment: Displacement of [3H]5-CT from human 5-HT1D receptor expressed in HEKT cells after 90 mins by microbeta scintillation counting analysis. It counts as cell-based.
Experiment [4] deals with T4, 5-hydroxytryptamine receptor 1E (Homo sapiens, UniProt P28566). The experiment is described as follows: Displacement of [3H]5-HT from human 5-HT1E receptor expressed in HEK cells after 90 mins by microbeta scintillation counting analysis. Type of experiment: cell-based.
Experiment [5] addresses T5, 5-hydroxytryptamine receptor 2A (Homo sapiens, UniProt P28223). Nature of the experiment: Displacement of [3H]Ketanserin from 5-HT2A (unknown origin) receptor after 90 mins by microbeta scintillation counting analysis.
The target in experiment [6] is T6, 5-hydroxytryptamine receptor 2C (Homo sapiens, UniProt P28335).
T6 sequence (P28335 whole entry): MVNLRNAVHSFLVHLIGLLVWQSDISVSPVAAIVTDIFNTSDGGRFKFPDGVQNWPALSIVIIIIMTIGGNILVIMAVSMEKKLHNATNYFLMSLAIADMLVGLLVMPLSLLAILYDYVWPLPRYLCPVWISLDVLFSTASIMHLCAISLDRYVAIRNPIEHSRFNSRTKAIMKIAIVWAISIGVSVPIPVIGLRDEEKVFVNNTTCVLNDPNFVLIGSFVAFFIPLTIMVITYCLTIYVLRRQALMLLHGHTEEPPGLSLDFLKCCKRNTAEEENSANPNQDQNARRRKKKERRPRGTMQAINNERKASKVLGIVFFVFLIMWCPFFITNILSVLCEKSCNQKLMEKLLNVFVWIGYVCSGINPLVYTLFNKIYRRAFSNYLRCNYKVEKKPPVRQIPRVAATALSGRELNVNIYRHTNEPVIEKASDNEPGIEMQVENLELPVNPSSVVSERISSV
The experiment is described as follows: Displacement of [3H]-Mesulergine from human 5-HT2C receptor expressed in HEKT cells after 90 mins by microbeta scintillation counting analysis. Type of experiment: cell-based.

Experiment [7] addresses T7, 5-hydroxytryptamine receptor 3A (Homo sapiens, UniProt P46098).
T7 sequence (P46098 whole entry): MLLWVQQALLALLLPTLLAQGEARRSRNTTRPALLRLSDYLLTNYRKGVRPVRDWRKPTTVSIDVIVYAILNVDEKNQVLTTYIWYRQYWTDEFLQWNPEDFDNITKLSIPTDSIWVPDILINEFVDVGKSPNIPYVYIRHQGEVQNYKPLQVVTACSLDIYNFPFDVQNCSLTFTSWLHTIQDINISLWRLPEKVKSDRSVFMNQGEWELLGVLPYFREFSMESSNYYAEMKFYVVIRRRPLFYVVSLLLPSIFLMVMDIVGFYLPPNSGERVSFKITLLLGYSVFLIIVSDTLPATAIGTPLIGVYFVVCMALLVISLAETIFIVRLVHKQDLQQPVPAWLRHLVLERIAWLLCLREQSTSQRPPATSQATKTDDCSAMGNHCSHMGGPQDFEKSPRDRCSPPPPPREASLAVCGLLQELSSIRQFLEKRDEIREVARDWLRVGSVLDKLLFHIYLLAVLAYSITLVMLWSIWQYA
The experiment is described as follows: Displacement of [3H]-GR65630 from human 5-HT3 receptor expressed in HEKT cells after 90 mins by microbeta scintillation counting analysis. It counts as cell-based.

In experiment [8] the target is T8, 5-hydroxytryptamine receptor 5A (Homo sapiens, UniProt P47898). Nature of the experiment: Displacement of [3H]-LSD from human 5-HT5A receptor expressed in Flp-In CHO cells after 90 mins by microbeta scintillation counting analysis. It counts as cell-based.
Experiment [9] addresses T9, 5-hydroxytryptamine receptor 6 (Homo sapiens, UniProt P50406). Nature of the experiment: Displacement of [3H]-LSD from human 5-HT6 receptor expressed in HEK cells after 90 mins by microbeta scintillation counting analysis. It counts as cell-based.
Experiment [10] deals with T10, 5-hydroxytryptamine receptor 7 (Homo sapiens, UniProt P34969). The experiment is described as follows: Displacement of [3H]-LSD from human 5-HT7A receptor expressed in HEK cells after 90 mins by microbeta scintillation counting analysis. It counts as cell-based.
Experiment [11] deals with T1, 5-hydroxytryptamine receptor 2B. Nature of the experiment: Antagonist activity at 5-HT2B receptor (unknown origin) by calcium release assay. It counts as functional.
The target in experiment [12] is T11, 5-hydroxytryptamine receptor 1A (Homo sapiens, UniProt P08908).
T11 sequence (P08908 whole entry): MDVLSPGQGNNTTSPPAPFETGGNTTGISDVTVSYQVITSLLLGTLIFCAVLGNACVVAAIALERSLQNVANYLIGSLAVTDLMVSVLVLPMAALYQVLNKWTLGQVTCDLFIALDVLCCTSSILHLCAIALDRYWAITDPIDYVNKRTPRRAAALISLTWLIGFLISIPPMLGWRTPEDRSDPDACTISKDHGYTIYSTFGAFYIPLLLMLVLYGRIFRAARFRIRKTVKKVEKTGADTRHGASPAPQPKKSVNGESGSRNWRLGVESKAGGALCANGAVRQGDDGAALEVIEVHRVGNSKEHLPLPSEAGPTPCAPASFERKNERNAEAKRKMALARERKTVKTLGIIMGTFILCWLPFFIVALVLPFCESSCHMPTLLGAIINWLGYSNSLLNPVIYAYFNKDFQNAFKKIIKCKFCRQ
The experiment is described as follows: Antagonist activity at 5-HT1A receptor (unknown origin) by Tango assay. It counts as functional.

In experiment [13] the target is T2, 5-hydroxytryptamine receptor 1B. Nature of the experiment: Antagonist activity at 5-HT1B receptor (unknown origin) by Tango assay. Type of experiment: functional.
The target of experiment [14] is 5-hydroxytryptamine receptor 4 (Homo sapiens, UniProt Q13639). Nature of the experiment: Antagonist activity at 5-HT4 receptor (unknown origin) by Tango assay. It counts as functional.
The target of experiment [15] is T3, 5-hydroxytryptamine receptor 1D. Nature of the experiment: Antagonist activity at 5-HT1D receptor (unknown origin) by Tango assay. Type of experiment: functional.
The target of experiment [16] is T2, 5-hydroxytryptamine receptor 1B. The experiment is described as follows: Partial agonist activity at 5-HT1B receptor (unknown origin) by Tango assay. It counts as functional.
Experiment [17] shares this target. The experiment is described as follows: Agonist activity at 5-HT1B receptor (unknown origin) at 2 uM by Tango assay. Type of experiment: functional.
Experiment [18] relates to Mus musculus. Nature of the experiment: Anticonvulsant activity in ip dosed CF1 mouse assessed as protection against 44 mA current-induced seizure after 15 mins by 6 Hz psychomotor test. The note with it: 0.25 h. It counts as functional. Put shortly: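 Mice received intraperitoneal doses of 10, 30 or 100 mg/kg. At 1/4, 1/2, 1, 2 and 4 h after dosing, four mice per time point were given 44 mA for 3 s through corneal electrodes to elicit a partial psychomotor seizure. The result is the number of mice protected over the number tested.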

Experiment [19] concerns the target T2, 5-hydroxytryptamine receptor 1B. Nature of the experiment: Displacement of [3H]-LSD from human 5-HT1B receptor expressed in baculovirus infected Sf9 cells.
Experiment [20] concerns the target T3, 5-hydroxytryptamine receptor 1D. Nature of the experiment: Binding affinity to 5-HT1D receptor (unknown origin) by radioligand binding assay.
Experiment [21] deals with T4, 5-hydroxytryptamine receptor 1E. Nature of the experiment: Binding affinity to 5-HT1E receptor (unknown origin) by radioligand binding assay.
The target in experiment [22] is T5, 5-hydroxytryptamine receptor 2A. The experiment is described as follows: Binding affinity to 5-HT2A receptor (unknown origin) by radioligand binding assay.
Experiment [23] deals with T6, 5-hydroxytryptamine receptor 2C. Nature of the experiment: Binding affinity to 5-HT2C receptor (unknown origin) by radioligand binding assay.
The target in experiment [24] is T7, 5-hydroxytryptamine receptor 3A. The experiment is described as follows: Binding affinity to 5-HT3 receptor (unknown origin) by radioligand binding assay.
Experiment [25] concerns the target T8, 5-hydroxytryptamine receptor 5A. The experiment is described as follows: Binding affinity to 5-HT5A receptor (unknown origin) by radioligand binding assay.
Experiment [26] deals with T9, 5-hydroxytryptamine receptor 6. Nature of the experiment: Binding affinity to 5-HT6 receptor (unknown origin) by radioligand binding assay.
The target of experiment [27] is T10, 5-hydroxytryptamine receptor 7. The experiment is described as follows: Binding affinity to 5-HT7A receptor (unknown origin) by radioligand binding assay.
For experiment [28], the target named is T1, 5-hydroxytryptamine receptor 2B. Nature of the experiment: Agonist activity at 5-HT2B receptor (unknown origin) by calcium release assay. It counts as functional.
Experiment [29] has the same target. Nature of the experiment: Ratio of IC50 for antagonist activity at 5-HT2B receptor (unknown origin) by calcium release assay to Ki for displacement of [3H]-LSD from human 5-HT2B receptor expressed in baculovirus infected Sf9 cells. It counts as functional.
Experiment [30] relates to Mus musculus. Nature of the experiment: Anticonvulsant activity in ip dosed CF1 mouse assessed as protection against 44 mA current-induced seizure after 1 hr by 6 Hz psychomotor test. It counts as functional. Put shortly: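 Mice received compound intraperitoneally at 10, 30 and 100 mg/kg. At 0.25, 0.5, 1, 2 and 4 h after dosing, four mice per time point were challenged with 32 or 44 mA for 3 s through corneal electrodes to elicit a partial psychomotor seizure. Data are the number of mice protected over the number tested at each time.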

T1 sequence (P41595 whole entry): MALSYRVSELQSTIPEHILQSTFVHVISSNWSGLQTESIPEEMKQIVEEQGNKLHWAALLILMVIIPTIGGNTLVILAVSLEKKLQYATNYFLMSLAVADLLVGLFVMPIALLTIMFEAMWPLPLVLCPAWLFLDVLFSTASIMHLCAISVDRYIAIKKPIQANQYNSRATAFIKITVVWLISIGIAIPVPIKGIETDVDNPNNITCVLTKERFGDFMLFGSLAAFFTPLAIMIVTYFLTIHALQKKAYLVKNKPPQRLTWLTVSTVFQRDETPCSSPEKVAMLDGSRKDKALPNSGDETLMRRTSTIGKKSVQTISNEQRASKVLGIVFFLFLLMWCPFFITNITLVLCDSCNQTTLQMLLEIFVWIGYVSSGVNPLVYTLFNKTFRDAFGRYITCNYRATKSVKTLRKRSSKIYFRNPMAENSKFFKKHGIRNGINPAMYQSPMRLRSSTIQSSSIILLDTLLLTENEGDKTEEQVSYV
T2 sequence (P28222 whole entry): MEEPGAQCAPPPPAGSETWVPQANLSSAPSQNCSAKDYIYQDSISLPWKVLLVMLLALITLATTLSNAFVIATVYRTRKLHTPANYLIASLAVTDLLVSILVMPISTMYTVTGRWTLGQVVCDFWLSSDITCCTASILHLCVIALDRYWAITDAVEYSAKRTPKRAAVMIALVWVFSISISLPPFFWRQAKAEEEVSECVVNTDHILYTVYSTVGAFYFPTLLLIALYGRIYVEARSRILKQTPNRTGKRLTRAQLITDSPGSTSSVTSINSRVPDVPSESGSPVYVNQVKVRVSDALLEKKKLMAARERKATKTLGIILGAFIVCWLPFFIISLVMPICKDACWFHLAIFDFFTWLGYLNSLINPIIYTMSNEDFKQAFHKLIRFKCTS
T3 sequence (P28221 whole entry): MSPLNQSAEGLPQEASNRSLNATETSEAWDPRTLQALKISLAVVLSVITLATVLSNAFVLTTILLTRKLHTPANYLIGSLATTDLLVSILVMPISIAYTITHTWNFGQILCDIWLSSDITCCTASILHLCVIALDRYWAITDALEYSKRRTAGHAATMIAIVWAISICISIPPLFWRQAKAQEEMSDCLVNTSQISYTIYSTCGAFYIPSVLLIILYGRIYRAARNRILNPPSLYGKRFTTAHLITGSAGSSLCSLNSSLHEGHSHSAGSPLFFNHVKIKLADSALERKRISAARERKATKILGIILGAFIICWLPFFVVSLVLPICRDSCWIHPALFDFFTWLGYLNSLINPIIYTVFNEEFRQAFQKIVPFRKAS
T4 sequence (P28566 whole entry): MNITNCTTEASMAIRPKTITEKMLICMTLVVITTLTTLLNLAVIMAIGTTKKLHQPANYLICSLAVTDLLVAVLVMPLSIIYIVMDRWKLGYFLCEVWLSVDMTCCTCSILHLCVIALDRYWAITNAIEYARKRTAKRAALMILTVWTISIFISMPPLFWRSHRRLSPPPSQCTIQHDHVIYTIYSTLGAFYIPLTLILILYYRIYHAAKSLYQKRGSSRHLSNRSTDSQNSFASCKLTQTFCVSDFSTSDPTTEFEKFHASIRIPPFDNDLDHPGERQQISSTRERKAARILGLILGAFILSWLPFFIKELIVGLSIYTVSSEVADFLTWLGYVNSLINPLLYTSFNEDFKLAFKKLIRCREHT
T5 sequence (P28223 whole entry): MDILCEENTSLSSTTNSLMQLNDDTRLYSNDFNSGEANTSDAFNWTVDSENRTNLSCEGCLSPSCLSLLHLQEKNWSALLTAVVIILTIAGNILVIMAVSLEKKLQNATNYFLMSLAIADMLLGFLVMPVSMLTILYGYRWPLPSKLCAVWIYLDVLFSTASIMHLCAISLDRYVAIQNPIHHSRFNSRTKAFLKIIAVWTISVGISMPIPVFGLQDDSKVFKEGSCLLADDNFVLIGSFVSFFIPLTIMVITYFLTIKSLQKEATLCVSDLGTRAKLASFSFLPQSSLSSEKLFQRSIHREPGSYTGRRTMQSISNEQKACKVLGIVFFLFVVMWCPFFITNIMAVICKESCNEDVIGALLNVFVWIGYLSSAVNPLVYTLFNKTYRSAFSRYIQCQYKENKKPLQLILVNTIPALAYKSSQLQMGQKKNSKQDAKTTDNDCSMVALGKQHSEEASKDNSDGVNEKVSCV
T9 sequence (P50406 whole entry): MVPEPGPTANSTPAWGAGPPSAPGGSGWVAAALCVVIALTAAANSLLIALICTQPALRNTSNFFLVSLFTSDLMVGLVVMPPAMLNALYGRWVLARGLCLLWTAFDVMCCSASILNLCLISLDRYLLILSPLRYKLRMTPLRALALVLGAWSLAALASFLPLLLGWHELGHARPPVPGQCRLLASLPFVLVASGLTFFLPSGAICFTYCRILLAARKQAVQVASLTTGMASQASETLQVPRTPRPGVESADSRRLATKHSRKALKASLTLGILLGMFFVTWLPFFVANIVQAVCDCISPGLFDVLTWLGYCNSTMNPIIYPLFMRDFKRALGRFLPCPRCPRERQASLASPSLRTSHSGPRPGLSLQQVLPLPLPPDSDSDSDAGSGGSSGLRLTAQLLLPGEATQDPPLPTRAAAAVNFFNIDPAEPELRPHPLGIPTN
T8 sequence (P47898 whole entry): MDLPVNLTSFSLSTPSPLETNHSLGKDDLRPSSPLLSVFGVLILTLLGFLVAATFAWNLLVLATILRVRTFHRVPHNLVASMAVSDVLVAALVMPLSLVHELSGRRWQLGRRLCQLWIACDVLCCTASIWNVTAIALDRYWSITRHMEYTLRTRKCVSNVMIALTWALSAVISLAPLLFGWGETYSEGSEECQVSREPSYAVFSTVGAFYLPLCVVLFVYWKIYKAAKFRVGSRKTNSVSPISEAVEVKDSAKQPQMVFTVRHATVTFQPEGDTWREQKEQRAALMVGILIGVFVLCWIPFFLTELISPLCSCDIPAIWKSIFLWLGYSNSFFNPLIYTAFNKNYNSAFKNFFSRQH
T10 sequence (P34969 whole entry): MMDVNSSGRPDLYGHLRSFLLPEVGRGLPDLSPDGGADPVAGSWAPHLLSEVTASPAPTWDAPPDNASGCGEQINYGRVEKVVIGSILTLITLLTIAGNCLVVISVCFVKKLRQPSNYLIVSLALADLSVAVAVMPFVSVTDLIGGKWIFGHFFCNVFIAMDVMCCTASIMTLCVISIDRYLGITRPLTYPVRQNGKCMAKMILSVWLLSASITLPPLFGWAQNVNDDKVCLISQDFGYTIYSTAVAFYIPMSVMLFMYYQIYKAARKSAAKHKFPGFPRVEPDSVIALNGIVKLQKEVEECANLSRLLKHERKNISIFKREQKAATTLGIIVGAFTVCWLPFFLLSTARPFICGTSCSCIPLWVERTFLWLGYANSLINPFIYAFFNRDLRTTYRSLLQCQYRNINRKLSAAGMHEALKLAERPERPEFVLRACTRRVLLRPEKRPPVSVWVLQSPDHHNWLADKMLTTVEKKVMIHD
5-hydroxytryptamine receptor 4, sequence (Q13639 whole entry): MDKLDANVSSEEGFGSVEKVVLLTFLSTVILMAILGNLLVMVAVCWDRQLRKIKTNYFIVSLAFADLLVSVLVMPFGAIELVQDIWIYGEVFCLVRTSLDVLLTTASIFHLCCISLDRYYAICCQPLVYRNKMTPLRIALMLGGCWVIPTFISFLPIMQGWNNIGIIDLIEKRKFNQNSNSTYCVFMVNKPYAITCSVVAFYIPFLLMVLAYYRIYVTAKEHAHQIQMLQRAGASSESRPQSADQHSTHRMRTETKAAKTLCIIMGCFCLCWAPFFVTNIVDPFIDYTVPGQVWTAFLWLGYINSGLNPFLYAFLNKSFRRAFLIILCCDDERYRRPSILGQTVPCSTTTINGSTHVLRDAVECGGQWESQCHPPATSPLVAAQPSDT

By Ki is commonly meant the dissociation constant of the complex between target and ligand, obtained from inhibition or displacement. A low value points to tighter binding. The IC50 is the midpoint of a concentration-inhibition curve. As a reminder, the EC50 is the concentration at which the effect is half-maximal. Lower therefore signals an effect from little substance. As usually defined, the inhibition is the drop in the measured response relative to a control, in per cent. Higher therefore signals strong suppression. For `CCCCOc1ccc(C2=N[C@@H](CO)[C@H](C)S2)cc1` (relative stereo), the inhibition constant (Ki) in experiment [1] was 7.5 µM; in experiment [2] it was greater than 10 µM; in experiment [3] it was 9.7 µM; in experiment [4], greater than 10 µM; in experiment [5], 2.2 µM; in experiment [6], 3.2 µM. The Ki in experiment [7], in [8], in experiment [9] and in experiment [10] was greater than 10 µM in each case. Besides, the IC50 is greater than 10 µM in experiment [11]; greater than 10 µM in [12]; 2.1 µM in [13]; greater than 10 µM in experiment [14]; greater than 10 µM in [15]. Also, a half-maximal effect in [16] (EC50) was put at 0.029 µM. Besides, the inhibition in experiment [17] was 100%.
As usually defined, the ED50 is the dose at which the effect has come halfway, by size or by number of responders. Turning to `CCC1(C)CC(=O)NC1=O` (stereo unspecified) [ETHOSUXIMIDE], in the experiment with Mus musculus [18], the ED50 was greater than 600 mg/kg.
As to `C[C@@H]1SC(c2ccccc2O)=N[C@@H]1CO` [PULICATIN A], the Ki in experiment [19], in [20], in experiment [21], in experiment [22], in experiment [23] and in experiment [24] was greater than 10 µM in each case. The Ki in experiment [25], in [26] and in [27] was greater than 10 µM in each case. In addition, the IC50 in [11] was 30 µM. Besides, the result in experiment [28] was inactive. Also, the Ratio in [29] was 50 to 140.
With `CCCC(CCC)C(=O)O` [VALPROIC ACID], the ED50 with Mus musculus [30] is 310 mg/kg.
